# Test results published in ChEMBL document CHEMBL3758104, “Reinvestigating Old Pharmacophores: Are 4-Aminoquinolines and Tetraoxanes Potential Two-Stage Antimalarials?” (J Med Chem, 2016).
# The source made the active and inactive calls. No cut-off for these calls is given here.
# Experiments:
# Plasmodium berghei [1] = assay: Antimalarial activity against Plasmodium berghei ANKA infected in C57Bl6 mouse at 160 mg/kg/day, po measured on day 3 to 5 by Thompson test; assay type: functional
# Plasmodium berghei [2] = assay: Antimalarial activity against Plasmodium berghei ANKA infected in C57Bl6 mouse at 80 mg/kg/day, po measured on day 3 to 5 by Thompson test; assay type: functional
# Plasmodium berghei [3] = assay: Antimalarial activity against sporozoite stage of Plasmodium […] infected in human HepG2 cells; assay type: functional, organism-based
# Plasmodium falciparum [4] = assay: Antimalarial activity against mutidrug resistant Plasmodium falciparum TM91C235 after 48 hrs by [3H]hypoxanthine incorporation assay; assay type: functional, organism-based
# Summary of the method: (§1)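 P. falciparum D6 (Sierra I/UNC clone), W2 (Indochina I clone), TM91C235 (South-East Asian clone) cultured with compound; growth inhibition by [3H]hypoxanthine incorporation (modified Desjardins/Milhous method). Chloroquine, mefloquine, artemisinin as positive controls. IC50 in nM; technical triplicates, curve fits R2 0.96–1.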
# [5] = Half life in human liver microsomes at 1 uM by LC-MS/MS analysis; assay type: ADME
# Plasmodium falciparum [6] = assay: Antimalarial activity against chloroquine-susceptible Plasmodium falciparum D6 after 48 hrs by [3H]hypoxanthine incorporation assay; assay type: functional, organism-based; summary of the method: as §1
# Mus musculus = assay: Toxicity in Plasmodium berghei ANKA infected C57Bl6 mouse at 160 mg/kg/day, po administered for 3 days measured 2 times a day for 31 days; assay type: organism-based; conditions: in vivo, 744 h
# [7] = Selectivity index, ratio of IC50 for mouse RAW 264.7 cells to IC50 for chloroquine susceptible Plasmodium falciparum D6; assay type: toxicity; conditions: read-out: Ratio IC50
# Plasmodium falciparum [8] = assay: Antimalarial activity against chloroquine-resistant Plasmodium falciparum W2 after 48 hrs by [3H]hypoxanthine incorporation assay; assay type: functional, organism-based; summary of the method: as §1
# Plasmodium berghei [9] = assay: Antimalarial activity against Plasmodium berghei ANKA infected in C57Bl6 mouse assessed as reduction of parasitemia at 160 mg/kg/day, po administered for day 3 to 5 measured on day 6 by Thompson test; assay type: functional, organism-based
# Summary of the method: (§2)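 Modified Thompson test: C57Bl6 female mice inoculated intraperitoneally on day 0 with 1×10^6 P. berghei ANKA-infected erythrocytes; compound suspended in 0.5% hydroxyethylcellulose–0.1% Tween 80, given orally once daily on days 3, 4 and 5 post infection. Parasitemia by Giemsa-stained thin tail-blood smears on days 0, 3, 6, 10, 13, 17, 20, 24, 27, 31. Cure = survival without parasitemia to day 31.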
# RAW264.7 = assay: Cytotoxicity against mouse RAW264.7 cells; assay type: cell-based
# Plasmodium berghei [10] = assay: Antimalarial activity against Plasmodium berghei ANKA infected in C57Bl6 mouse assessed as reduction of parasitemia at 160 mg/kg/day, po administered for day 3 to 5 measured after 10 to 14 days by Thompson test; assay type: functional, organism-based; summary of the method: as §2
# [11] = Half life in mouse liver microsomes at 1 uM by LC-MS/MS analysis; assay type: ADME
# Plasmodium berghei [12] = assay: Antimalarial activity against sporozoite stage of Plasmodium berghei infected in human Huh7 cells assessed as inhibition of parasite infection pre-incubated for 24 hrs followed by parasite infection measured after 48 hrs by bioluminescence assay; assay type: functional, organism-based; conditions: Huh-7
# Plasmodium berghei [13] = assay: Antimalarial activity against sporozoite stage of Plasmodium berghei infected in human Huh7 cells assessed as remaining parasite infection at 5 uM pre-incubated for 24 hrs followed by parasite infection measured after 48 hrs by bioluminescence assay; conditions: Huh-7
# [14] = Selectivity index, ratio of IC50 for human HepG2 cells to IC50 for chloroquine susceptible Plasmodium falciparum D6; assay type: toxicity, cell-based; conditions: read-out: Ratio IC50
# HepG2 = assay: Cytotoxicity against human HepG2 cells after 48 hrs by MTT assay; assay type: cell-based; conditions: HepG2, 48 h
# Plasmodium falciparum [15] = assay: Antimalarial activity against 4th to 5th gametocyte stage of Plasmodium falciparum 3D7elo1-pfs16-CBG99 assessed as inhibition of gametocyte viability by luciferase reporter gene assay; assay type: functional, organism-based
# Summary of the method: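 Stage IV–V gametocytes of luciferase-expressing 3D7elo1-pfs16-CBG99 strain (CBG99 under pfs16 promoter); luciferase activity as viability read-out. Viability = 100×(treated−blank)/(untreated−blank), blank = 100 nM epoxomicin-treated sample. Epoxomicin and dihydroartemisinin as positive controls. IC50 from nonlinear regression of dose–response; mean of three experiments in duplicate.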
# [16] = Inhibition of beta hematin formation measured as hemin equivalent after 18 hrs; assay type: physicochemical
# Summary of the method: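 Hemin (16 mM in DMSO) mixed with compound at 0.125–5 mol equiv to hemin, plus water and 8 M acetate buffer pH 5.2, 25% DMSO final. Incubated 18 h at 37 °C. Pellet washed with DMSO, dissolved in 0.1 M NaOH, absorbance read at 405 nm (corrected at 670 nm) against a hemin calibration.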
# Plasmodium berghei [17] = assay: Antimalarial activity against Plasmodium berghei ANKA infected in po dosed C57Bl6 mouse administered on day 3 to 5 by Thompson test; assay type: functional; summary of the method: as §2
# Plasmodium berghei [18] = assay: Antimalarial activity against Plasmodium berghei ANKA infected in C57Bl6 mouse at 40 mg/kg/day, po on days 3 to 5 by Thompson test; assay type: functional
# Plasmodium berghei [19] = assay: Antimalarial activity against Plasmodium berghei ANKA infected in C57Bl6 mouse assessed as increase in cure rate at 80 mg/kg/day, po administered for day 3 to 5 by Thompson test; assay type: functional, organism-based; summary of the method: as §2
Compound,MST (Plasmodium berghei [1]),IC50 (Plasmodium falciparum [4]),IC50 (Plasmodium falciparum [6]),Activity (Mus musculus),IC50 (Plasmodium falciparum [8]),selectivity ratio [14],IC50 (HepG2),further results
CCN(CC)CCCC(C)Nc1ccnc2cc(Cl)ccc12 (centres undefined) [CHLOROQUINE],>31 days,–,–,–,–,–,–,MST (Plasmodium berghei [2]): 25.6 days; IC50 (Plasmodium berghei [3]): 9000 nM
CC(CNCCC12CC3CC(CC(C3)C1)C2)Nc1ccnc2cc(Cl)ccc12 (centres undefined),27.6 days,1 nM,1 nM,Non-toxic,4 nM,–,–,half-life at 1 µM [5]: 57 min; selectivity ratio [7]: 2910; Activity (Plasmodium berghei [9]): Active; IC50 (RAW264.7): 2910 nM; Activity (Plasmodium berghei [10]): inactive; half-life at 1 µM [11]: 60 min
Fc1ccc2scc(CNCCCCNc3ccnc4cc(Cl)ccc34)c2c1,30 days,–,–,Non-toxic,–,–,–,MST (Plasmodium berghei [2]): 30.2 days
Fc1ccc2c(CNCCCNc3ccnc4cc(Cl)ccc34)csc2c1,26.4 days,–,–,Non-toxic,–,–,–,–
CC(CCNCCC12CC3CC(CC(C3)C1)C2)Nc1ccnc2cc(Cl)ccc12 (centres undefined),–,13 nM,13 nM,–,13 nM,1870,24300 nM,half-life at 1 µM [5]: 60 min; IC50 (Plasmodium berghei [12]): 2500 nM; % infection at 5 µM (Plasmodium berghei [13]): 8%; half-life at 1 µM [11]: 60 min
C[C@H]1[C@@H](O)O[C@@H]2O[C@@]3(C)CC[C@H]4[C@H](C)CC[C@@H]1[C@@]24OO3 [ARTENIMOL],–,–,–,–,–,–,–,IC50 (Plasmodium falciparum [15]): 440 nM
C[C@H]1[C@H](N2CCS(=O)(=O)CC2)O[C@@H]2O[C@@]3(C)CC[C@H]4[C@H](C)CC[C@@H]1[C@@]24OO3 [ARTEMIFONE],–,–,–,–,–,–,–,IC50 (Plasmodium berghei [3]): 40 nM
CC(CCCNCCC12CC3CC(CC(C3)C1)C2)Nc1c(F)cnc2cc(Cl)ccc12 (centres undefined),–,590 nM,288 nM,–,547 nM,9,2610 nM,–
CCN(CC)CCCC(C)Nc1nc2cc(Cl)ccc2cc1F (centres undefined),–,–,–,–,–,–,–,IC50 (Plasmodium berghei [12]): 1000 nM; % infection at 5 µM (Plasmodium berghei [13]): 40%; IC50 [16]: 2.43 equiv
CC(CCCNc1ccnc2cc(Cl)ccc12)NCCC12CC3CC(CC(C3)C1)C2 (centres undefined),–,47 nM,9 nM,–,81 nM,289,2600 nM,–
Clc1ccc2c(NCCNCC34CC5CC(CC(C5)C3)C4)ccnc2c1,–,–,–,Non-toxic,–,–,–,MAC (Plasmodium berghei [17]): 40 mg/kg/day; MST (Plasmodium berghei [18]): >21.4 days; Activity (Plasmodium berghei [9]): Active; Activity (Plasmodium berghei [10]): inactive
CCN(CC)CCCNc1c(F)cnc2cc(Cl)ccc12,14.6 days,–,–,Non-toxic,–,–,–,–
CC(CNCC12CC3CC(CC(C3)C1)C2)Nc1ccnc2cc(Cl)ccc12 (centres undefined),–,1 nM,1 nM,–,3 nM,–,–,half-life at 1 µM [5]: 11 min; selectivity ratio [7]: 2900; IC50 (RAW264.7): 2900 nM; half-life at 1 µM [11]: 10 min
CC(CNc1ccnc2cc(Cl)ccc12)NCCC12CC3CC(CC(C3)C1)C2 (centres undefined),–,7 nM,6 nM,Non-toxic,7 nM,4190,25100 nM,MAC (Plasmodium berghei [17]): 80 mg/kg/day; half-life at 1 µM [5]: 27 min; MST (Plasmodium berghei [2]): 15.3 days; Activity (Plasmodium berghei [9]): Active; Activity (Plasmodium berghei [10]): inactive; half-life at 1 µM [11]: 60 min
CC(CCNCC12CC3CC(CC(C3)C1)C2)Nc1c(F)cnc2ccccc12 (centres undefined),–,259 nM,60 nM,Non-toxic,157 nM,3,–,Activity (Plasmodium berghei [19]): inactive; MST (Plasmodium berghei [2]): 12.8 days; IC50 [16]: 0.61 equiv
CC(CCNCCC12CC3CC(CC(C3)C1)C2)Nc1c(F)cnc2cc(Cl)ccc12 (centres undefined),–,171 nM,143 nM,–,203 nM,22,3210 nM,IC50 (Plasmodium berghei [12]): 1000 nM; % infection at 5 µM (Plasmodium berghei [13]): 3%
